Legend:
Format in all cases: functional
[1] = system: Escherichia coli; assay: Bactericidal activity against Escherichia coli NIHJ JC-2 preincubated for 1 min before addition of growth medium measured after 40 to 48 hrs
[2] = system: Escherichia coli; assay: Bactericidal activity against Escherichia coli NIHJ JC-2 preincubated for 3 mins before addition of growth medium measured after 40 to 48 hrs
[3] = system: Escherichia coli; assay: Bactericidal activity against Escherichia coli NIHJ JC-2 preincubated for 5 mins before addition of growth medium measured after 40 to 48 hrs
[4] = system: Pseudomonas aeruginosa; assay: Bactericidal activity against Pseudomonas aeruginosa PAO1 preincubated for 1 min before addition of growth medium measured after 40 to 48 hrs
[5] = system: Pseudomonas aeruginosa; assay: Bactericidal activity against Pseudomonas aeruginosa PAO1 preincubated for 3 mins before addition of growth medium measured after 40 to 48 hrs
[6] = system: Pseudomonas aeruginosa; assay: Bactericidal activity against Pseudomonas aeruginosa PAO1 preincubated for 5 mins before addition of growth medium measured after 40 to 48 hrs
[7] = system: Staphylococcus aureus; assay: Antibacterial activity against Staphylococcus aureus 209PJC after 24 hrs
How it was run: (§1)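 Value is the minimal inhibitory concentration (MIC) against the test organism, read after 24 h of incubation.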

[8] = system: Staphylococcus aureus; assay: Antibacterial activity against methicillin-resistant Staphylococcus aureus 97-115 after 24 hrs
How it was run: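 Read-out is the minimal inhibitory concentration (MIC), taken after 24 h incubation with the test organism.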

[9] = system: Escherichia coli; assay: Antibacterial activity against Escherichia coli NIHJ JC-2 after 24 hrs; how it was run: as §1
[10] = system: Pseudomonas aeruginosa; assay: Antibacterial activity against Pseudomonas aeruginosa PAO1; how it was run: as §1
[11] = system: Staphylococcus aureus; assay: Bactericidal activity against Staphylococcus aureus 209PJC preincubated for 1 min before addition of growth medium measured after 40 to 48 hrs
[12] = system: Staphylococcus aureus; assay: Bactericidal activity against Staphylococcus aureus 209PJC preincubated for 3 mins before addition of growth medium measured after 40 to 48 hrs
[13] = system: Staphylococcus aureus; assay: Bactericidal activity against Staphylococcus aureus 209PJC preincubated for 5 mins before addition of growth medium measured after 40 to 48 hrs
[14] = system: Staphylococcus aureus; assay: Bactericidal activity against methicillin-resistant Staphylococcus aureus 97-115 preincubated for 1 min before addition of growth medium measured after 40 to 48 hrs
How it was run: (§2)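 Read-out is the minimal bactericidal concentration (MBC), taken after 1, 3 and 5 min contact of compound with the test organism.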

[15] = system: Staphylococcus aureus; assay: Bactericidal activity against methicillin-resistant Staphylococcus aureus 97-115 preincubated for 3 mins before addition of growth medium measured after 40 to 48 hrs; how it was run: as §2
[16] = system: Staphylococcus aureus; assay: Bactericidal activity against methicillin-resistant Staphylococcus aureus 97-115 preincubated for 5 mins before addition of growth medium measured after 40 to 48 hrs; how it was run: as §2

Row | Structure (SMILES) | MBC [1] [µg/mL] | MBC [2] [µg/mL] | MBC [3] [µg/mL] | MBC [4] [µg/mL] | MBC [5] [µg/mL] | MBC [6] [µg/mL] | MIC [7] [µg/mL] | MIC [8] [µg/mL] | MIC [9] [µg/mL] | MIC [10] [µg/mL] | MBC [11] [µg/mL] | MBC [12] [µg/mL] | MBC [13] [µg/mL] | MBC [14] [µg/mL] | MBC [15] [µg/mL] | MBC [16] [µg/mL]
1 | CC(=O)O.CCCCCCCCNC1=NC(C)(C)NC(Nc2ccccc2)=N1 | 12.5 | 6.3 | 6.3 | 25 | 12.5 | 6.3 | 1.6 | 1.6 | 25 | 50 | 25 | 6.3 | 6.3 | 25 | 12.5 | 12.5
2 | CC(=O)O.CCCCCCCCNC1=NC(C)(C)NC(NCCCCCCCC)=N1 | – | – | – | – | – | – | 0.8 | 1.6 | 100 | > 100 | – | – | – | – | – | –
3 | CC(=O)O.CCCCCCCCCCNC1=NC(C)(C)NC(NCCc2ccccc2)=N1 | 12.5 | 12.5 | 12.5 | 25 | 12.5 | 12.5 | 0.8 | 0.8 | 25 | 25 | 50 | 12.5 | 12.5 | > 50 | > 50 | > 50
4 | CC(=O)O.CCCCCCCNC1=NC(C)(C)NC(NCCCCCCC)=N1 | 6.3 | 3.1 | 3.1 | 3.1 | 1.6 | 1.6 | 0.8 | 0.8 | 12.5 | 50 | 6.3 | 6.3 | 3.1 | 25 | 25 | 12.5
5 | CC(=O)O.CCCCCCCCCCCNC1=NC(C)(C)NC(NCc2ccccc2)=N1 | – | – | – | – | – | – | 0.4 | 0.8 | 100 | 100 | – | – | – | – | – | –
6 | CC(=O)O.CCCCCCCCCNC1=NC(C)(C)NC(Nc2ccccc2)=N1 | 12.5 | 6.3 | 3.1 | 6.3 | 3.1 | 3.1 | 0.8 | 0.8 | 12.5 | 12.5 | 12.5 | 6.3 | 6.3 | 25 | 25 | 25
7 | CC(=O)O.CCCCCCCCCNC1=NC(C)(C)NC(NCc2ccccc2)=N1 | 6.3 | 6.3 | 3.1 | 6.3 | 3.1 | 3.1 | 0.8 | 1.6 | 12.5 | 12.5 | 12.5 | 6.3 | 6.3 | 12.5 | 6.3 | 6.3
8 | CC(=O)O.CCCCCCCNC1=NC(C)(C)NC(Nc2ccccc2)=N1 | – | – | – | – | – | – | 6.3 | 6.3 | 50 | 100 | – | – | – | – | – | –
9 | CC(=O)O.CCCCCCCCCCCCNC1=NC(C)(C)NC(NCC)=N1 | 12.5 | 3.1 | 3.1 | 3.1 | 3.1 | 3.1 | 0.8 | 1.6 | 12.5 | 50 | 3.1 | 3.1 | 1.6 | 25 | 12.5 | 6.3
10 | CC(=O)O.CCCCCCCCNC1=NC(C)(C)NC(NCc2ccccc2Cl)=N1 | 3.1 | 3.1 | 1.6 | 6.3 | 3.1 | 1.6 | 0.8 | 0.8 | 25 | 25 | 12.5 | 6.3 | 6.3 | 12.5 | 6.3 | 6.3
11 | CC(=O)O.CCCCCCCCCNC1=NC(C)(C)NC(NCCc2ccccc2)=N1 | 12.5 | 3.1 | 3.1 | 12.5 | 3.1 | 1.6 | 0.4 | 0.8 | 12.5 | 12.5 | 25 | 12.5 | 6.3 | 25 | 12.5 | 6.3
12 | CC(=O)O.CCCCCCCNC1=NC(C)(C)NC(NCc2ccc(C)cc2)=N1 | 25 | 12.5 | 12.5 | 25 | 12.5 | 12.5 | 0.8 | 1.6 | 25 | 50 | 25 | 12.5 | 12.5 | 50 | 50 | 50

Source: ChEMBL document CHEMBL1143313, “Synthesis of novel 4,6-di(substituted)amino-1,2-dihydro-1,3,5-triazine derivatives as topical antiseptic agents” (2009)
